Mdm2 MdmX PPI = inhibitors of human Mdm2-MdmX association, primary screen, cell-based, luminescence, split luciferase, SaOS-2, uHTS; Protein Mdm4 (Homo sapiens) + E3 ubiquitin-protein ligase Mdm2 (Homo sapiens), …; SaOS-2 split-luciferase Mdm2/MdmX complementation; inhibition, % at 8 µM; actives 3% (n = 330,000); AID 485346, 2010;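 active = inhibition of at least 50% at 8 µM in the primary screen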
Target sequence (O15151 whole entry, looked up): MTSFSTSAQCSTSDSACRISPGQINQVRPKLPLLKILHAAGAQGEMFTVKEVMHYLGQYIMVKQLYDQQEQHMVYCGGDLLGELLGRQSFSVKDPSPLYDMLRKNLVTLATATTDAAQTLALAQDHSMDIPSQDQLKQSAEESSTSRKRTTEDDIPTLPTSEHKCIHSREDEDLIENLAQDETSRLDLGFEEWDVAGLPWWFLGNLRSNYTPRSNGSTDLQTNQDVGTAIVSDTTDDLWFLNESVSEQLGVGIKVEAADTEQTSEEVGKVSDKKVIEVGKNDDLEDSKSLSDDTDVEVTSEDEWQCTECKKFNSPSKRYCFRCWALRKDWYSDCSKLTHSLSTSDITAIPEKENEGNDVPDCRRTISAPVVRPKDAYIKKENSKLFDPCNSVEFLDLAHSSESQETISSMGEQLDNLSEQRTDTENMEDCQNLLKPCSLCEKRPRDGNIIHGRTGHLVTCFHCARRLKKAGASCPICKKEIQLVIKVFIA
Target sequence (Q00987 whole entry, looked up): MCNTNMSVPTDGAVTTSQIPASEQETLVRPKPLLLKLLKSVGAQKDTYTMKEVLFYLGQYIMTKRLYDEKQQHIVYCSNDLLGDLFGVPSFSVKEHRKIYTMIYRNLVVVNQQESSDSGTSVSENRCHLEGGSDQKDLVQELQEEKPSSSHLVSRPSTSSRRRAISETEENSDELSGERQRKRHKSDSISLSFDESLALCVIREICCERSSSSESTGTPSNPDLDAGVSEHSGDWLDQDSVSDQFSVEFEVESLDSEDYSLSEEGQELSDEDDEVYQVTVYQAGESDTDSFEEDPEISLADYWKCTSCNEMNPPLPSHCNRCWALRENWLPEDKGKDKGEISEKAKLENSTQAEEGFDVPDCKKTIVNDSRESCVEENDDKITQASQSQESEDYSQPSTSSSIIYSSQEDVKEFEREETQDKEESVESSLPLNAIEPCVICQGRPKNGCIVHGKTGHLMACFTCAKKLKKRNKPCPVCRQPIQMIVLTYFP
Beta apoptosis = inhibitors of cytokine-induced beta cell apoptosis, primary screen, luminescence. INS-1E cytokine-induced death, ATP luminescence, 48 h; percent of positive-control rescue, neutral wells zero. AID 435005, 2010. actives 0.8% (n = 300,000). protection from apoptosis, % (concentration not given with the values);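 active = Every replicate reaches about 75%, or at least half do and their mean reaches it too, limit read from the data; inconclusive = At least half of replicates reach the limit but their mean does not; inactive = Under half of replicates reach the limit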;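 note: higher means more ATP so stronger rescue from cytokine killing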
Calb FLC = C. albicans growth inhibition with fluconazole, primary screen, CaCi-2 strain, Alamar Blue fluorescence | actives 0.57% (n = 300,000) | C. albicans CaCi-2 (fluconazole-resistant clinical isolate) + fluconazole, 48 h | growth inhibition, % (test concentration not listed);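 active = growth inhibition above about 58% in most replicates, limit read from the data, passing the limit was not always enough; inconclusive = exactly half the replicates above a set limit; inactive = most replicates below a set limit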;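 note: all wells also contain fluconazole at 8 µg/ml as a sub-toxic cotreatment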
T cruzi inh = inhibitors of intracellular T. cruzi growth, primary screen, luminescence, NIH3T3 host cells; T. cruzi beta-gal in NIH3T3, 90 h; inhibition, % (concentration not given with the values); actives 1.4% (n = 300,000); AID 1885, 2009;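 active = mean inhibition across valid replicates above about 55%, limit read from the data; inconclusive = mean below that limit but half or more replicates reach it; inactive = mean below it, under half of replicates reach it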;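 note: signal also drops with host cell toxicity which is not excluded here; higher percent means less beta-gal luminescence so fewer parasites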
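Incubation – ≥90 h infection period, 3 h prior cell attachment · System – NIH/3T3 fibroblasts plus reporter T. cruzi · Doses – compound pinned at 50 nL/well, DMSO · Read-out basis – percent inhibition of parasite-derived β-gal signal · Signal – luminescent β-galactosidase signal after 60 min lysis · Also added – 5000 T. cruzi trypomastigotes/well · Medium – Low-serum DMEM with 2% FBS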
CSC inhib = cancer stem cell viability inhibitors, primary screen, luminescence; cancer stem cell-like cells viability; inhibition, % at 7.5 µM; actives 1.1% (n = 300,000); AID 2717, 2010; in the data active = inhibition above about 75%; inconclusive = no clear call, values can overlap the other calls; tested in HMLE shEcad cells
SKKanGAS inh = S. pyogenes SKKanGAS growth inhibitors in kanamycin, primary screen, streptokinase expression inhibitor project, SKKanGAS strain, BacTiter-Glo luminescence. inhibition, % at 7.5 µM. actives 1.3% (n = 300,000). 6 h;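 active = mean replicate score, as percent of positive control median, at least 50; inconclusive = mean below 50 but one replicate at or above 50; inactive = mean and every replicate below 50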;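 note: strain carries kanamycin resistance gene driven by streptokinase promoter and grows in 40 µg/ml kanamycin; loss of luminescence reflects streptokinase promoter inhibition or plain growth inhibition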
Mdm2 MdmX conf = Mdm2-MdmX complex disruptors, retested hits, confirmation, luminescence, single concentration; shares compounds with Mdm2 MdmX PPI; Mdm2-MdmX binding, luminescent assay; inhibition, % at 8 µM; actives 55% (n = 10,000); in the data active = inhibition above about 40%
Full FLuc ctr = full-length luciferase signal inhibition, confirmation, counter-screen for Mdm2/MdmX interaction inhibitor project, cell-based, single concentration, SaOS-2; shares compounds with Mdm2 MdmX PPI; SaOS-2 full-length luciferase counterscreen, luminescence; inhibition, % at 8 µM; actives 77% (n = 6,200); AID 504607, 2011;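 active = mean inhibition at 8 µM reaching about 37%, which flags the compound as non-specific, limit read from the data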;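 note: p53-null SaOS-2 cells with luciferase driven by a doxycycline-inducible promoter; compound on cells about two nights before reading with doxycycline added after day one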
Hits are given with their value; – = inactive; ? = inconclusive; · = no result given; ! = not active in a repeat. In the library only some 5.7% were active in any assay of this set; here they are far more common.

SMILES	Mdm2 MdmX PPI	Beta apoptosis	Calb FLC	T cruzi inh	CSC inhib	SKKanGAS inh	Mdm2 MdmX conf	Full FLuc ctr
Cc1cccc(CN2CCC(CNC(=O)CSc3cc(=O)n(C)c4cc(Cl)ccc34)CC2)c1	65	–	–	–	–	–	42	67
O=C(CCl)Nc1cccc(Oc2ccccc2)c1	94	–	–	56	–	–	–	·
Cn1nccc1C(=O)Oc1cccc(/C=N/NC(=O)c2ccccc2O)c1	–	–	–	–	–	–	·	·
CCNC(=S)Nc1cccc([N+](=O)[O-])c1	–	–	–	–	–	–	·	·
NC(=O)c1ccc(Cc2ncc(C(F)(F)F)cc2Cl)s1	–	–	–	–	·	–	·	·
COc1cc(CNC2CCCC2)cc(Cl)c1OCc1ccccc1Cl	52	?	–	77	80	–	–	·
O=C(O)c1cccc(COc2ccc3c(c2)CCC3)c1	68	–	–	–	–	–	78	–
COc1ccc(/C=N/Nc2cc(N3CCCC3)nc(N3CCCC3)n2)cc1	77.1	–	–	67.0	91.7	–	–	·
C=CCN(c1ccccc1)S(=O)(=O)c1cccc(C(=O)NCC(c2cccs2)N2CCOCC2)c1 (configuration not stated)	–	–	–	–	·	–	·	·
Cc1ccc(C(=O)N2CCN(S(=O)(=O)c3ccc(C(C)C)cc3)CC2)s1	–	–	–	–	–	–	·	·
Cc1nc([N+](=O)[O-])c(Br)n1CC(=O)c1ccc2ccccc2c1	87	·	–	–	?	–	–	·
O=C(CSc1nnnn1-c1cccc(F)c1)NC1CC1	–	–	·	·	–	·	·	·
CCN(C(=O)c1ccco1)c1nc(-c2ccc(OC)cc2)cs1	–	–	–	–	–	–	·	·
Cn1c(SCc2ccccc2Cl)nc2c1c(=O)[nH]c(=O)n2C	–	–	–	–	–	–	·	·
Cc1c(N=C2N=C(NC(=O)Nc3ccc(Cl)cc3)c3ccccc32)c(=O)n(-c2ccccc2)n1C	58.0	–	–	–	·	–	–	·
CCN(C(=O)COC(=O)CSc1ccc(F)cc1)c1c(N)n(Cc2ccccc2)c(=O)[nH]c1=O	–	–	·	·	–	·	·	·
c1ccc(-c2cc(NCCN3CCCCC3)c3ccccc3n2)cc1	57	·	–	–	·	–	46	51
COc1ccc2[nH]c3c(c2c1)CCN1C(=O)C(CC(=O)NCCc2ccccn2)C[C@H](C(=O)N2CCOCC2)[C@@]31CCC1CCCC1 (some centres not stated)	–	·	·	·	·	·	·	·
Cc1cc(C)nc(N2C(=O)CC(C(=O)O)NC2=NCCc2c[nH]c3ccccc23)n1 (configuration not stated)	–	–	–	–	–	–	·	·
CC(C)c1nc2cc(C(=O)N3CCNC(=O)C3c3ccc(F)cc3)ccc2o1 (configuration not stated)	–	–	–	–	–	–	·	·
O=C(Nc1nc2ccccc2s1)c1ccc([N+](=O)[O-])o1	–	–	–	–	–	–	·	·
O=C(/C=C(\c1ccccc1)n1cncn1)c1ccccc1	–	–	–	–	–	–	·	·
CCCOc1c(OC)cccc1C1CC(=O)Nc2cc3c(cc21)OCCO3 (configuration not stated)	52	–	–	–	?	–	55	68
O=[N+]([O-])c1cc(-c2nc(-c3ccncc3)no2)ccc1Cl	99.0	–	–	–	–	–	81.1	–
Cc1ccc2nc(-c3ccccc3)nc(SC(C)C(=O)NCc3cccs3)c2c1 (configuration not stated)	63	–	–	–	–	–	–	·
SMILES	Mdm2 MdmX PPI	Beta apoptosis	Calb FLC	T cruzi inh	CSC inhib	SKKanGAS inh	Mdm2 MdmX conf	Full FLuc ctr
CC(NC(=O)CSc1nc2sc3c(c2c(=O)n1-c1ccccc1)CCCC3)c1ccccc1 (configuration not stated)	51	·	–	–	·	–	–	·
COc1ccc(N(C)C(=O)c2cc3c(s2)-c2ccc(Cl)cc2S(=O)(=O)C3)c(OC)c1	56	–	–	–	–	–	–	·
CCc1cccc(C)c1NC(=O)CSc1n[nH]c(N)n1	–	–	·	·	–	·	·	·
CC(=O)Nc1ccc(SCc2csc(C)n2)cc1	–	–	–	–	–	–	·	·
CCC(=O)Nc1cccc(NC(=S)NC(=O)c2cccc(C)c2)c1	–	–	–	–	–	–	·	·
CC(=O)N/N=C/c1ccccc1OCCOc1cccc(C)c1	–	–	–	–	–	–	·	·
COc1cc(CNCCO)cc(Br)c1OCc1ccccc1Cl	57.2	–	–	–	–	–	–	·
CC1(C)Cc2ccccc2C2=NNC(=O)C2=N1	85.8	–	–	–	–	–	64.9	–
O=C(/C=C\Nc1ccc2c(c1)OCO2)c1ccccn1	72.2	–	–	–	–	–	64.5	38.9
CC(C)COc1cccc(-c2cc(C(=O)N/N=C/c3ccncc3)c3ccccc3n2)c1	81	–	–	·	–	·	84	47
CCc1c(C)sc(NC(=O)CSc2nc3c(c(C(F)(F)F)n2)CCc2ccccc2-3)c1C#N	75	–	–	–	–	–	–	·
O=C(CCl)N(c1ccccc1)C1CCCCC1	93.7	106.9	–	65.0	–	–	99.8	52.2
Cn1nc(C(=O)Nc2cccc(S(=O)(=O)N3CCCCC3)c2)c2ccccc2c1=O	63.2	·	·	·	·	·	53.1	83.2
O=C(CSc1nc2ccc(Nc3nc(N4CCOCC4)nc(N4CCOCC4)n3)cc2s1)Nc1ccccc1Cl	89	–	–	–	–	–	–	88
Cc1ccc(C)c(NC(=O)C(Sc2nc3ccccc3c(=O)n2CC(C)C)c2ccccc2)c1 (configuration not stated)	84	–	–	–	–	–	63	83
COc1cccc(CNC(=O)C2CCN(S(=O)(=O)N3CCC(C)CC3)CC2)c1	–	–	–	–	–	–	·	·
CC1=NNC(=O)/C1=C\c1cn(-c2ccccc2)nc1-c1ccc(Cl)cc1	100.3	107.0	–	–	101.5	65.9	47.1	–
O=C(CCN1C(=O)/C(=C/c2ccccc2)SC1=S)N[C@@H](CO)Cc1ccccc1	89	–	–	–	–	–	72	50
CCOC(=O)c1ccc(NC(=O)c2ccccc2[N+](=O)[O-])cc1	–	·	–	–	–	–	·	·
Cc1ccc2[nH]c3c(=O)n(CC(=O)N4CC(C)CC(C)C4)ncc3c2c1 (configuration not stated)	–	–	–	–	–	–	·	·
